Data from ChEMBL document CHEMBL4024781, “Comprehensive Synthesis of Amino Acid-Derived Thiazole Peptidomimetic Analogues to Understand the Enigmatic Drug/Substrate-Binding Site of P-Glycoprotein” (J Med Chem, 2018).

How the values were obtained:
P-gp (ABCB1) [1] = biological target: T1, P-gp (ABCB1) (Homo sapiens, UniProt P08183); test: Activation of human P-gp expressed in high five insect cell membrane vesicles by measuring the vanadate-sensitive ATPase activity of P-gp at 0.05 uM preincubated for 5 mins in the presence of sodium orthovanadate measured after 20 mins by colorimetric method; conditions: read-out: Activity
P-gp (ABCB1) [2] = biological target: T1, P-gp (ABCB1); test: Activation of human P-gp expressed in high five insect cell membrane vesicles by measuring the vanadate-sensitive ATPase activity of P-gp at 0.5 uM preincubated for 5 mins in the presence of sodium orthovanadate measured after 20 mins by colorimetric method; conditions: read-out: Activity
P-gp (ABCB1) [3] = biological target: T1, P-gp (ABCB1); test: Activation of human P-gp expressed in high five insect cell membrane vesicles by measuring the vanadate-sensitive ATPase activity of P-gp at 2.5 uM preincubated for 5 mins in the presence of sodium orthovanadate measured after 20 mins by colorimetric method; conditions: read-out: Activity
HEK293 = test: Potentiation of paclitaxel-induced cytotoxicity against parental HEK293-pcDNA 3.1 transfected cells assessed as fold reduction in paclitaxel IC50 at 10 uM pre-incubated for 1 hr before paclitaxel addition and measured after 72 hrs by MTT assay; type: functional, Homo sapiens
How it was run: (§1)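 HEK293 cells stably transfected with ABCB1 or empty pcDNA3.1 vector, kept in G418. Seeded at 5000/well and grown 24 h, then given modulator at 10 μM for 1 h before serially diluted paclitaxel (up to 10 μM). MTT read at 570 nm after 72 h. Paclitaxel IC50 from four experiments in triplicate. Fold resistance = IC50 with modulator ÷ IC50 of paclitaxel alone in vector-control cells.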

[4] = biological target: T2, ATP-dependent translocase ABCB1 (Homo sapiens, UniProt P08183); test: Inhibition of human P-gp transfected in HEK293 cells assessed as potentiation of paclitaxel-induced cytotoxicity by measuring fold reduction in paclitaxel IC50 at 10 uM pre-incubated for 1 hr before paclitaxel addition and measured after 72 hrs by MTT assay; type: cell-based; conditions: hek293, 72 h; how it was run: as §1
Cytochrome P450 3A4 [5] = biological target: T3, Cytochrome P450 3A4 (Homo sapiens, UniProt P08684); test: Inhibition of CYP3A4 (unknown origin); type: ADME
[6] = Cytotoxicity in parental HEK293-pcDNA 3.1 transfected cells assessed as cell survival at 10 uM after 72 hrs by MTT assay; type: cell-based; conditions: human, parental HEK293 cells transfected with pcDNA 3.1
How it was run: (§2)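 HEK293 cells stably transfected with empty pcDNA3.1 vector or ABCB1 vector, kept in DMEM with 10% FBS, 1% penicillin/streptomycin, and 2 mg/mL G418 at 37°C in 5% CO2. Cells were seeded at 5000/well, and after 24 h treated with test compound alone, diluted from 10 mM DMSO stocks into medium. After 72 h, viability was read by MTT (4 mg/mL, 4 h), with formazan dissolved in DMSO and absorbance read at 570 nm.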

[7] = Cytotoxicity in P-gp tranfected HEK293 cells assessed as cell survival at 10 uM after 72 hrs by MTT assay; type: ADME, cell-based; conditions: human, P-gp transfected HEK293 cells; how it was run: as §2
P-gp (ABCB1) [8] = biological target: T1, P-gp (ABCB1); test: Inhibition of human P-gp expressed in high five insect cell membrane vesicles by measuring the vanadate-sensitive ATPase activity of P-gp at 0.5 uM preincubated for 5 mins in the presence of sodium orthovanadate measured after 20 mins by colorimetric method
P-gp (ABCB1) [9] = biological target: T1, P-gp (ABCB1); test: Inhibition of human P-gp expressed in high five insect cell membrane vesicles by measuring the vanadate-sensitive ATPase activity of P-gp at 2.5 uM preincubated for 5 mins in the presence of sodium orthovanadate measured after 20 mins by colorimetric method
[10] = biological target: T2, ATP-dependent translocase ABCB1; test: Displacement of [125I]-IAAP from human P-gp expressed in high five insect cell membrane vesicles preincubated for 10 mins followed by photocrosslinking for 10 mins by exposing under UV light for 10 mins by SDS-PAGE based method; conditions: for inhibition (INH): human, 10 min
How it was run: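 Membrane vesicles from P-gp-expressing High Five insect cells (65–75 μg protein/100 μL) incubated with compound (0–5 or 0–10 μM) in 50 mM MES-Tris pH 6.8, 150 mM NaCl, 37 °C, 10 min; moved to 4 °C, 4–5 nM [125I]-IAAP added under subdued light; 366 nm UV 10 min; P-gp band incorporation quantified after SDS-PAGE, DMSO-only as 100%.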

CYP3A4 [11] = biological target: T4, CYP3A4 (Homo sapiens, UniProt P08684); test: (§3) Inhibition of CYP3A4 (unknown origin) at 25 uM by fluorescence based-vivid CYP450 green screening kit based assay; type: ADME
CYP3A4 [12] = biological target: T4, CYP3A4; test: Inhibition of CYP3A4 (unknown origin) at 50 uM by fluorescence based-vivid CYP450 green screening kit based assay; type: ADME
P-gp (ABCB1) [13] = biological target: T1, P-gp (ABCB1); test: Displacement of [125I]-IAAP from human P-gp expressed in high five insect cell membrane vesicles at >5 uM preincubated for 10 mins followed by photocrosslinking for 10 mins by exposing under UV light for 10 mins by SDS-PAGE based method; conditions: probe [125I]-IAAP, read-out: Imax
How it was run: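 Membrane vesicles (65–75 μg protein/100 μL) incubated with compound (0–5 or 0–10 μM) in 50 mM MES-Tris pH 6.8, 150 mM NaCl, 37 °C 10 min, then moved to 4 °C. 4–5 nM [125I]-IAAP (2200 Ci/mmol) added under subdued light, cross-linked at 366 nm UV 10 min. P-gp band incorporation quantified after SDS-PAGE, DMSO-only sample = 100%.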

Cytochrome P450 3A4 [14] = biological target: T3, Cytochrome P450 3A4; test: as §3; type: ADME; conditions: 25 µM

T2 sequence (P08183 whole entry): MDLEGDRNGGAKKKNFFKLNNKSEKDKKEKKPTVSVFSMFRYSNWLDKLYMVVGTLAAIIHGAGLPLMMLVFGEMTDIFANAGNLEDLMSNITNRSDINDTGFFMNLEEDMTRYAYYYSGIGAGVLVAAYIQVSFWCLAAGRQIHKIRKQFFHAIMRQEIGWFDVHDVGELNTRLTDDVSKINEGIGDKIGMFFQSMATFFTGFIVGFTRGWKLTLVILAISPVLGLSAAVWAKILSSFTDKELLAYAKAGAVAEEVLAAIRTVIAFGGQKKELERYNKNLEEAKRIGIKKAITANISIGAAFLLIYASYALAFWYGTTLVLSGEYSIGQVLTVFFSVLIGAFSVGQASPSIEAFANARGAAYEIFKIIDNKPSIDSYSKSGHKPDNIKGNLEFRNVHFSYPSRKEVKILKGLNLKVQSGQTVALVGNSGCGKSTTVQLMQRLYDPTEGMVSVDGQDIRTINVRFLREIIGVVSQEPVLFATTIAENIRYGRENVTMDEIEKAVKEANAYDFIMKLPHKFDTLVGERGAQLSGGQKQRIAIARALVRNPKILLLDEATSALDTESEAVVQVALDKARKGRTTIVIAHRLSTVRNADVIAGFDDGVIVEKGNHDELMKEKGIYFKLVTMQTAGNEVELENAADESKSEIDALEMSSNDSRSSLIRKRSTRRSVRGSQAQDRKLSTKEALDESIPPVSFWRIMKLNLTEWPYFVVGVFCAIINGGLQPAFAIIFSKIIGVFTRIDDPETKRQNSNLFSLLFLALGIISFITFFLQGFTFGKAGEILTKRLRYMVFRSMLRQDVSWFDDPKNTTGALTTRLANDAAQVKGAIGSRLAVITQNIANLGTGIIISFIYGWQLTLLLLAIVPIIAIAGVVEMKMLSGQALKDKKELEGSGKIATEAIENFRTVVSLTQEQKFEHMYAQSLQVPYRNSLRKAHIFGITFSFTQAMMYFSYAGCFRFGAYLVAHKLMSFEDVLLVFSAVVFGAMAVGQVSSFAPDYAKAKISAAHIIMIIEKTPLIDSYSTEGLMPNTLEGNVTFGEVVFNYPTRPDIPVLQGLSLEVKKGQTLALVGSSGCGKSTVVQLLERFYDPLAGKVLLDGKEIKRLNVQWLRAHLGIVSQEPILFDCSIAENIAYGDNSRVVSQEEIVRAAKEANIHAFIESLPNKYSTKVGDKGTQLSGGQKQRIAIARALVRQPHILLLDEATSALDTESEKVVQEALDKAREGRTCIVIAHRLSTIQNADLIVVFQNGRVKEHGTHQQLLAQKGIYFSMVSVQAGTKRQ
T1 sequence (P08183 whole entry): as above
T4 sequence (P08684 whole entry): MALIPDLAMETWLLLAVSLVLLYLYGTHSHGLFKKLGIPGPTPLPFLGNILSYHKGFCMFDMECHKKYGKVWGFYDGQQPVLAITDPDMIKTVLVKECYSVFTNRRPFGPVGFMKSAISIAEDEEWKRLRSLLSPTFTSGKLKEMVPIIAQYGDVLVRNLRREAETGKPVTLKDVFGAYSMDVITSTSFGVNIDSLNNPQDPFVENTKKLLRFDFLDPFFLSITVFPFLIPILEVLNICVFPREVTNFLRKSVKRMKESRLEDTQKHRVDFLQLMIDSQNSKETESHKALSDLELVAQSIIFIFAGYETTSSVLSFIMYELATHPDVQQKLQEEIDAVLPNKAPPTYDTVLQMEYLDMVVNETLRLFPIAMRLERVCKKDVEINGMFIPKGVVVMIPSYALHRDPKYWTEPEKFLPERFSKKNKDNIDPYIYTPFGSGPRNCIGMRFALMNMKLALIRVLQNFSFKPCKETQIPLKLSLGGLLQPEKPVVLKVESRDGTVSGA
T3 sequence (P08684 whole entry): as above

COc1cc(C(=O)N[C@H](c2nc(C(=O)Nc3ccccc3C(=O)c3ccccc3)cs2)C(C)C)cc(OC)c1OC
activity at 20 min, 0.05 µM (P-gp (ABCB1) [1]): 54%
activity at 20 min, 0.5 µM (P-gp (ABCB1) [2]): 83%
activity at 20 min, 2.5 µM (P-gp (ABCB1) [3]): 88%
fold change (FC) (HEK293): 1
fold change (FC) [4]: 0.6
IC50 (Cytochrome P450 3A4 [5]): 8230 nM
viability at 72 h, 10 µM [6]: > 80%
viability at 72 h, 10 µM [7]: > 80%

COc1cc(C(=O)N[C@H](c2nc(C(=O)NC3CCC(F)(F)CC3)cs2)C(C)C)cc(OC)c1OC
inhibition at 20 min, 0.5 µM (P-gp (ABCB1) [8]): 30.7%
inhibition at 20 min, 2.5 µM (P-gp (ABCB1) [9]): 33.9%
IC50 [10]: 100 nM
inhibition (INH) [10]: Dose-dependent effect
fold change (FC) (HEK293): 0.6
fold change (FC) [4]: 0.6
inhibition at 25 µM (CYP3A4 [11]): 9.32%
inhibition at 50 µM (CYP3A4 [12]): 28.7%
viability at 72 h, 10 µM [6]: > 80%
viability at 72 h, 10 µM [7]: > 80%
Emax at 10 min (P-gp (ABCB1) [13]): 90%

COc1cc(C(=O)NC(Cc2ccccc2)c2nc(C(=O)NC3CCC(F)(F)CC3)cs2)cc(OC)c1OC (centres undefined)
inhibition at 20 min, 0.5 µM (P-gp (ABCB1) [8]): 39.6%
inhibition at 20 min, 2.5 µM (P-gp (ABCB1) [9]): 42.5%
IC50 [10]: 760 nM
inhibition (INH) [10]: Dose-dependent effect
fold change (FC) (HEK293): 0.5
fold change (FC) [4]: 1.7
inhibition (INH) (Cytochrome P450 3A4 [14]): Not Active
inhibition at 50 µM (CYP3A4 [12]): 32.9%
viability at 72 h, 10 µM [6]: > 80%
viability at 72 h, 10 µM [7]: > 80%
